Measured values collected from several papers.
Protocols differ between the studies behind these lines.
Target: Activin receptor type-1 (ACVR1, Homo sapiens, UniProt Q04771)
Sequence (Q04771 21-509, as in one of the studies): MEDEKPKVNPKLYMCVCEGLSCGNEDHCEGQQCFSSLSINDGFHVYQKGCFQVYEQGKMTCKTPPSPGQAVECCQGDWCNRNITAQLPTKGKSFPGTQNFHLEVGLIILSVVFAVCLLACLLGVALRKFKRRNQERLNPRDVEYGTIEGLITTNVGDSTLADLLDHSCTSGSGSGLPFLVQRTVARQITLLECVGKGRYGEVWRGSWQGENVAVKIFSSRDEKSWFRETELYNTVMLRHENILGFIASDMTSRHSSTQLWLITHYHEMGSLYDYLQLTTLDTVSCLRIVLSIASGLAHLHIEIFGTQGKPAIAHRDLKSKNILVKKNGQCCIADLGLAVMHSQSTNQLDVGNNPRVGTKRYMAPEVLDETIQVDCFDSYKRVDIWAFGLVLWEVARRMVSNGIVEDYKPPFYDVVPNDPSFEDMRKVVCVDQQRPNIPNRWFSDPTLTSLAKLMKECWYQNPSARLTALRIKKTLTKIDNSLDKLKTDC

`O=C(NCCCN1CCOCC1)c1ccc(Nc2ncc(Cl)c(-c3ccc(Cl)s3)n2)cc1` gave a remaining binding of 78% (binding; competition with immobilised ligand; 1 µM).
For `O=C(O)[C@@H]1[C@@H](Cn2nnc3ccccc3c2=O)CC[C@H]1C(=O)c1ccc(OCCC2CCOCC2)cc1`, the remaining binding was 100% (cell-free assay; competition with immobilised ligand; 1 µM).
For `CN(C)c1nccc(-c2cnn3ncccc23)n1`, the remaining binding was 90% (binding; 1 µM).
`C[C@@H](c1ccc(-n2cnc3c(N)ncnc32)cc1)N1CCc2nn(C)c(Cc3ccccc3)c2C1=O` has a remaining binding of 85% (binding; competition with immobilised ligand; 0.1 µM).
The remaining binding of `C[C@@H]1CCN(c2nccc(-c3cnn4ncccc34)n2)C1` is reported as 100% (binding; 1 µM).
The remaining binding of `CNC(=O)[C@@H]1CC[C@@H](n2c(-c3ccc4cnccc4c3)nc3ccc(C(=O)NCc4cccc(C(N)=O)c4)cc32)C1` is reported as 46% (binding; competition with immobilised ligand; 1 µM).
For `CN(C)c1nccc(-c2cnc3ncccn23)n1`, the remaining binding was 88% (binding; 1 µM).
The remaining binding of `Nc1ncc2c(n1)-c1c([nH]c3ccc(C#CC4CC4)cc13)CCCC2` is reported as 100% (binding; competition with immobilised ligand; 1 µM).
`O=C(NCCCC1CCCCC1)c1ccc(CNC(=O)c2cnn(-c3ccccc3)c2C(F)(F)F)cc1` gave a remaining binding of 100% (cell-free assay; competition with immobilised ligand; 0.1 µM).
For `O=C(NCCCN1CCOCC1)c1ccc(Nc2nccc(-c3cc4ccccc4s3)n2)cc1`, the remaining binding was 14% (binding; competition with immobilised ligand; 1 µM).
With `COc1cnc(Nc2cccc(S(N)(=O)=O)c2)nc1N1CCN(c2ccccc2)C(=O)C1` the remaining binding was 100% (binding; competition with immobilised ligand; 1 µM).
`O=C(NCC1CCOCC1)c1n[nH]cc1NC(=O)c1c(F)cccc1F` gave a remaining binding of 96% (binding; competition with immobilised ligand; 1 µM).
`COc1ccnn2ncc(-c3ccnc(N(C)C)n3)c12` has a remaining binding of 80% (binding; 1 µM).
`C[C@H](c1cccc(C#N)c1)n1cc(Cl)cc(C(N)=O)c1=N` has a remaining binding of 88% (cell-free assay; competition with immobilised ligand; 1 µM).
`c1cnn2ncc(-c3ccnc(N4CCC45COC5)n3)c2c1` has a remaining binding of 64% (binding; 1 µM).
`O=C1CCc2cc(Nc3cc(OC4CCOCC4)c([N+](=O)[O-])cc3Cl)ccc2N1` gave a remaining binding of 100% (cell-free assay; competition with immobilised ligand; 1 µM).
`O=C(c1ccc(Nc2ncc(Cl)c(-c3cc4ccccc4s3)n2)cc1)N1CCC(N2CCCC2)CC1` has a remaining binding of 69% (binding; competition with immobilised ligand; 1 µM).
`FC(F)(F)c1ccc2c(c1)nc(-c1cccnc1)n2C1CC1` gave a remaining binding of 100% (cell-free assay; competition with immobilised ligand; 1 µM).
`CN(C)c1ncc(F)c(-c2cnn3ncccc23)n1` gave a remaining binding of 79% (binding; 1 µM).
With `Cc1nc(N2CC[C@@H](O)C2)ncc1-c1cc(C(F)(F)F)cc2[nH]ncc12` the remaining binding was 80% (cell-free assay; competition with immobilised ligand; 1 µM).
The remaining binding of `COc1ncc2cc3ccccc3nc2c1C#N` is reported as 100% (cell-free assay; competition with immobilised ligand; 5 µM).
